From ChEMBL document CHEMBL1145303, “The development of novel C-2, C-8, and N-9 trisubstituted purines as inhibitors of TNF-alpha production” (Bioorg Med Chem Lett, 2006)

Experiments:
[1] = test system: THP-1; test: Inhibition of LPS-stimulated TNFalpha production in THP1 cells; assay type: functional, cell-based; settings: Homo sapiens
Outline: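 Human monocytic THP-1 cells, 2.0 · 10⁵/well, cultured in duplicate, preincubated 15 min with or without a range of inhibitor concentrations. TNF-α release then stimulated with LPS at 2 µg/ml. Secreted TNF-α measured by ELISA 4 h after stimulation. Cell viability after the 4 h incubation checked by MTS assay.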

[2] = Metabolic stability in Sprague-Dawley rat liver microsomes assessed as percent loss after 4 hrs; assay type: ADME, Microsome; settings: hepatocytes, in the assay text read “hepatocytes” for “liver microsomes”, read-out: Activity
Outline: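 Plated Sprague–Dawley rat hepatocytes, not microsomes, with matrigel blank plates. Test compound incubated at 37 °C in triplicate, sampled at 0, 2 and 4 h. Samples pooled after incubation into a multi-compound set, internal standard added, reverse-phase LC/MS/MS. The compound/internal-standard area ratio at 4 h divided by the 0 h ratio gives percent loss.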

[3] = Bioavailability in rat; assay type: ADME, organism-based; settings: in vivo
[4] = Half life in rat; assay type: ADME, organism-based; settings: in vivo

Row | Compound | IC50 [1] [nM] | also measured
1 | CCn1c(Nc2ccccc2OC)nc2cnc(Oc3c(F)cccc3F)nc21 | 2050 | –
2 | CCn1c(Nc2ccc(C)cc2Cl)nc2cnc(Oc3c(F)cccc3F)nc21 | 273 | –
3 | CCn1c(Nc2ccccc2O)nc2cnc(Oc3c(F)cccc3F)nc21 | 906 | –
4 | CC(C)n1c(Nc2ccccc2Cl)nc2cnc(Nc3c(F)cccc3F)nc21 | 630 | –
5 | CCn1c(C(=O)c2ccccc2Cl)nc2cnc(Oc3c(F)cccc3F)nc21 | 4 | metabolised at 4 h [2]: 82%
6 | Cn1c(NC(=O)c2ccccc2Cl)nc2cnc(NC3CCOCC3)nc21 | > 10000 | –
7 | CCn1c(Sc2ccccc2Cl)nc2cnc(Oc3c(F)cccc3F)nc21 | 14 | metabolised at 4 h [2]: 75%
8 | CCn1c(Nc2ccccc2C)nc2cnc(Oc3c(F)cccc3F)nc21 | 48 | metabolised at 4 h [2]: 56%; bioavailability [3]: 9%; half-life [4]: 1.5 h
9 | Cn1c(Nc2ccccc2Cl)nc2cnc(Nc3c(F)cccc3F)nc21 | 1540 | –
10 | CCn1c([S+]([O-])c2ccccc2Cl)nc2cnc(Oc3c(F)cccc3F)nc21 (configuration not stated) | > 1000 | –
11 | Cn1c(Nc2ccccc2Cl)nc2cnc(Nc3ccc(F)cc3F)nc21 | 6560 | –
12 | CCn1c(Nc2cccc(Cl)c2Cl)nc2cnc(Oc3c(F)cccc3F)nc21 | 300 | –
13 | CCn1c(C(=O)c2ccccc2F)nc2cnc(Oc3c(F)cccc3F)nc21 | 207 | –
14 | CCn1c(Nc2ccccc2N)nc2cnc(Oc3c(F)cccc3F)nc21 | 473 | –
15 | Cn1c(Nc2ccccc2Cl)nc2cnc(NC3CCOCC3)nc21 | 6580 | –
16 | C[C@H](Nc1ncc2nc(NCc3ccccc3Cl)n(C)c2n1)C(C)(C)O | > 10000 | –
17 | CCn1c(Nc2ccccc2Cl)nc2cnc(Nc3ccccc3F)nc21 | 2110 | –

Row | Compound | IC50 [1] [nM] | also measured
18 | Cn1c(Nc2ccccc2Cl)nc2cnc(Nc3ccccc3F)nc21 | 10000 | –
19 | CCn1c(C(O)c2ccccc2Cl)nc2cnc(Oc3c(F)cccc3F)nc21 (configuration not stated) | 169 | –
20 | CC(C)n1c(C(=O)c2ccccc2Cl)nc2cnc(Oc3c(F)cccc3F)nc21 | 650 | –
21 | CCn1c(Nc2c(Cl)cccc2Cl)nc2cnc(Oc3c(F)cccc3F)nc21 | 100 | –
22 | C[C@H](Nc1ncc2nc(NCCc3ccccc3Cl)n(C)c2n1)C(C)(C)O | > 10000 | –
23 | CCn1c(Oc2ccccc2Cl)nc2cnc(Oc3c(F)cccc3F)nc21 | 86 | –
24 | CCn1c(Nc2ccccc2F)nc2cnc(Oc3c(F)cccc3F)nc21 | 35 | metabolised at 4 h [2]: 65%
25 | CC(C)n1c(Nc2ccccc2F)nc2cnc(Oc3c(F)cccc3F)nc21 | 4 | metabolised at 4 h [2]: 61%; bioavailability [3]: 9%; half-life [4]: 1.5 h
26 | CCn1c(Nc2ccccc2Cl)nc2cnc(Oc3c(F)cccc3F)nc21 | 69 | –
27 | CC(C)(C)n1c(Nc2ccccc2Cl)nc2cnc(Nc3c(F)cccc3F)nc21 | > 1000 | –
28 | CCCCn1c(Nc2ccccc2Cl)nc2cnc(Nc3c(F)cccc3F)nc21 | 798 | –
29 | Fc1cccc(F)c1Nc1ncc2nc(Nc3ccccc3Cl)n(C3CC3)c2n1 | > 1000 | –
30 | CCn1c(Nc2ccc(F)cc2Cl)nc2cnc(Oc3c(F)cccc3F)nc21 | 237 | –
31 | CCn1c(Nc2ccccc2Cl)nc2cnc(Nc3c(F)cccc3F)nc21 | 542 | –
32 | C[C@H](Nc1ncc2nc(Nc3ccccc3Cl)n(C)c2n1)C(C)(C)O | 3170 | –
33 | O=c1ncn2nc(Sc3ccc(F)cc3F)ccc2c1-c1c(Cl)cccc1Cl [NEFLAMAPIMOD] | 56 | –
